Measurements from different studies.
FLT3 D835H: Receptor-type tyrosine-protein kinase FLT3 (FLT3, Homo sapiens, UniProt P36888, D835H)
FLT3 autoinhibited: Receptor-type tyrosine-protein kinase FLT3, autoinhibited (FLT3, Homo sapiens, UniProt P36888)
FLT3 ITD: Receptor-type tyrosine-protein kinase FLT3 (FLT3, Homo sapiens, UniProt P36888, ITD)
FLT3: Receptor-type tyrosine-protein kinase FLT3 (FLT3, Homo sapiens, UniProt P36888)
FLT3 D835Y: Receptor-type tyrosine-protein kinase FLT3 (FLT3, Homo sapiens, UniProt P36888, D835Y)
FLT3 F691L/ITD: Receptor-type tyrosine-protein kinase FLT3 (FLT3, Homo sapiens, UniProt P36888, F691L/ITD)
FLT3 R834Q: Receptor-type tyrosine-protein kinase FLT3 (FLT3, Homo sapiens, UniProt P36888, R834Q)

SMILES	target	test	conditions	endpoint	result
CC1CCCN1c1nccc(-c2cnn3ncccc23)n1 (centres unmarked)	FLT3 D835H	binding	1 µM	remaining binding	90%
CCCCN(CCCC)C(=O)CN1C[C@@H](c2cc(OC)c3c(c2)OCO3)[C@H](C(=O)O)[C@H]1CC(C)(C)CCC	FLT3 autoinhibited	cell-free assay, competition with immobilised ligand	1 µM	remaining binding	97.4%
Cc1cnc(-c2ccc(-c3ccc(NC(=O)Nc4c(F)cc(F)cc4F)cc3F)c3c2C(=O)NC3)[nH]1	FLT3 ITD	enzyme activity, inhibitor	1 µM, 90 min	activity vs control	1.6%
CCN(CC)CCNC(=O)c1c(C)[nH]c(/C=C2\C(=O)Nc3ccc(F)cc32)c1C	FLT3	enzyme activity, inhibitor	0.1 µM	remaining activity	1%
Cc1ccc(C(=O)NCc2ccsc2)cc1C#Cc1cn(C(C)C)c2ncnc(N)c12	FLT3 D835Y	enzyme activity, inhibitor	1 µM	activity vs control	118%
CC(C)CC(=O)N1CCc2nc(-c3ccc(Br)cc3)nc(N(C)Cc3ccccc3)c2C1	FLT3 F691L/ITD	cell-free assay, competition with immobilised ligand	0.1 µM	remaining binding	68%
Cc1cnc(NC2CCOCC2)nc1-n1cnc(C(=O)NC(CN)c2cc(F)cc(Cl)c2)c1 (centres unmarked)	FLT3	enzyme activity, inhibitor, radiometric	1 µM	remaining activity	94%
CCCOc1ccc([C@H]2[C@H](C(=O)O)[C@@H](c3ccc4c(c3)OCO4)CN2CC(=O)Nc2c(CC)cccc2CC)cc1	FLT3 ITD	cell-free assay, competition with immobilised ligand	1 µM	remaining binding	81%
O=C(c1ccc(Nc2nccc(-c3cc4ccccc4s3)n2)cc1)N1CCC(N2CCCC2)CC1	FLT3 F691L/ITD	binding, competition with immobilised ligand	1 µM	remaining binding	19%
Cc1ccc(C(=O)Nc2ccc(CN3CCN(C)CC3)c(C(F)(F)F)c2)cc1C#Cc1cnc2cccnn12	FLT3 R834Q	enzyme activity, inhibitor	23.5 nM	remaining activity	5%
COc1cc2c(Nc3ccc(Br)cc3F)ncnc2cc1OCC1CCN(C)CC1	FLT3	cell-free assay	0.5 µM	remaining signal	43.7%
c1cnn2ncc(-c3ccnc(N4CCC45COC5)n3)c2c1	FLT3 R834Q	binding	1 µM	remaining binding	82%
CC(=O)N1CCC(c2ccc(C(=O)NC(=N)N)cc2C(F)(F)F)CC1	FLT3	cell-free assay, competition with immobilised ligand	1 µM	remaining binding	100%
O=C(c1ccc(Nc2ncc(Cl)c(-c3ccc(Cl)s3)n2)cc1)N1CCC(N2CCCC2)CC1	FLT3 F691L/ITD	binding, competition with immobilised ligand	1 µM	remaining binding	1.8%
NS(=O)(=O)c1cc(NC(=O)C2(c3ccccc3Cl)CC2)ccc1Oc1cccc(Cl)c1	FLT3 R834Q	cell-free assay, competition with immobilised ligand	1 µM	remaining binding	100%
CC(C)(O)[C@H]1CC[C@H](Nc2ccc3ncc(-c4cccc(C(F)(F)F)c4)n3n2)CC1	FLT3	enzyme activity, inhibitor	1 µM	remaining activity	6.31%
O=C1NC(c2ccccn2)Sc2ccccc21 (centres unmarked)	Receptor-type tyrosine-protein kinase FLT3 (FLT3, Homo sapiens, UniProt P36888, D835V/ITD)	cell-free assay, competition with immobilised ligand	1 µM	remaining binding	83%
O=C(c1ccc(Nc2ncc(Cl)c(-c3cc4ccccc4s3)n2)cc1)N1CCC(N2CCCC2)CC1	FLT3 ITD	binding, competition with immobilised ligand	1 µM	remaining binding	6.2%

SMILES	target	test	conditions	endpoint	result
Cc1[nH]c(/C=C2\C(=O)Nc3ccc(F)cc32)c(C)c1C(=O)N[C@H]1CCN(C(=O)N(C)C)C1	FLT3	enzyme activity, inhibitor	1 µM	remaining activity	2%
Cc1cnn2ncc(-c3ccnc(N(C)C)n3)c2c1	FLT3 autoinhibited	binding	1 µM	remaining binding	84%
O=C(NCCCN1CCOCC1)c1ccc(Nc2ncc(Cl)c(-c3ccc(Cl)s3)n2)cc1	FLT3 D835H	binding, competition with immobilised ligand	1 µM	remaining binding	3.1%
Cc1c(NC(=O)c2cc(C(N)=O)nc3cc(F)ccc23)c(C(F)(F)F)nn1Cc1ccc(C(C)(C)C)cc1	FLT3	cell-free assay, competition with immobilised ligand	1 µM	remaining binding	100%
N[C@H]1CCN(c2nccc(-c3cnn4ncccc34)n2)C1	FLT3 D835Y	binding	1 µM	remaining binding	97%
N#Cc1ccc(Nc2ccc3[nH]c(=O)[nH]c3c2)c(Cl)c1	FLT3 D835Y	cell-free assay, competition with immobilised ligand	1 µM	remaining binding	94%
CN(CCCC(F)(F)F)c1nccc(-c2cnn3ncccc23)n1	FLT3	binding	1 µM	remaining binding	63%
Nc1ncnc2occ(-c3ccc(NC(=O)Nc4cc(C(F)(F)F)ccc4F)cc3)c12	FLT3 F691L/ITD	cell-free assay, inhibitor	20 µM	remaining signal	6.5%
COc1ccc(COc2ccc(Cc3cnc(N)nc3N)cc2OC)cc1	FLT3	cell-free assay	0.5 µM	remaining signal	103%
C[C@H]1CCN(c2nccc(-c3cnn4ncccc34)n2)C1	Receptor-type tyrosine-protein kinase FLT3 (FLT3, Homo sapiens, UniProt P36888, D835V)	binding	1 µM	remaining binding	53%
O=C(Nc1cnn(-c2csc(C(=O)NC3COC3)c2)c1)Nc1c(F)cccc1Cl	FLT3	enzyme activity, inhibitor	5 µM	remaining activity	99.2%
Oc1cccc(-c2nc(N3CCOCC3)c3oc4ncccc4c3n2)c1	FLT3	cell-free assay	0.5 µM	remaining signal	87.1%
Fc1cccc(-n2cnc3c(NCc4nc5c(F)c(F)ccc5[nH]4)nc(N4CCOCC4)nc32)c1	FLT3 D835H	binding, competition with immobilised ligand	10 µM	binding vs control	42%
Cc1ccc(Nc2nccc(N(C)c3ccc4c(C)n(C)nc4c3)n2)cc1S(N)(=O)=O	FLT3	enzyme activity, inhibitor	0.5 µM	remaining activity	40.7%
COc1ccnn2ncc(-c3ccnc(N(C)C)n3)c12	FLT3 D835H	binding	1 µM	remaining binding	100%
CC(C)(C)c1nc2c(s1)c1nc(N)ncc1c1ccc(NS(=O)(=O)c3c(F)cccc3F)c(F)c12	FLT3	enzyme activity, inhibitor, radiometric	1 µM	remaining activity	104%
CC(C)c1ccc(NC(=O)c2cccs2)c(-c2nc3ccccc3[nH]c2=O)c1	FLT3	enzyme activity, inhibitor	1 µM	activity vs control	51%
